Measured values as given in publication PMC11790068 (Journal of medicinal chemistry, 2015).
Entries after “also recorded” stand apart in the source; their conditions may differ. Values belong to the compound of their own block, whether it stands above or below them.

How the values were obtained:
[1] = test system: CT-L activity of purified 20S human proteasomes (β5, β5i, β1i); test: Enzyme kinetics assay, CT-L activity of purified 20S proteasomes; assay type: biochemical; conditions: for Inhibition of the CT-L activity of purified proteasomes: purified 20S CP and IP, β5, β5i, β1i, result in words; for Activation of the CT-L activity of proteasomes: at 10 μM, purified proteasomes
In short: (§1)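 Purified human 20S constitutive and immunoproteasome (0.5 µg/mL) was preincubated with test compound for 30 min at room temperature in 20 mM Tris-HCl, 0.5 mM EDTA, 0.035% SDS. Reactions were started with a subunit-selective AMC substrate: β1 Ac-nLPnLD-AMC 100 µM; β2/β2i Boc-LRR-AMC 200 µM; β5 Ac-WLA-AMC 20 µM; β1i Ac-PAL-AMC 100 µM; β5i Ac-ANW-AMC 100 µM. AMC fluorescence (ex 360/em 460 nm) was followed for 90 min at room temperature.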

[2] = test system: proteasomal CT-L activity of RPMI 8226 cell extracts; test: CT-L activity of proteasomes in cell extracts; assay type: biochemical, human; conditions: result in words
In short: (§2)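 Cytosolic extracts of RPMI-8226 cells were prepared by the Kisselev and Goldberg method and used in place of purified 20S proteasome. Hydrolysis of fluorogenic substrates was measured as AMC release: Suc-LLVY-AMC for CT-L, Z-LLE-AMC for C-L and Boc-LRR-AMC for T-L activity. Fluorescence was read at excitation 360 and emission 460 nm.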

[3] = target: T1, proteasomal C-L activity of RPMI 8226 cell extracts (Homo sapiens, UniProt P28072); test: C-L activity of proteasomes in cell extracts; assay type: biochemical; conditions: result in words
T1 sequence (P28072 1-239): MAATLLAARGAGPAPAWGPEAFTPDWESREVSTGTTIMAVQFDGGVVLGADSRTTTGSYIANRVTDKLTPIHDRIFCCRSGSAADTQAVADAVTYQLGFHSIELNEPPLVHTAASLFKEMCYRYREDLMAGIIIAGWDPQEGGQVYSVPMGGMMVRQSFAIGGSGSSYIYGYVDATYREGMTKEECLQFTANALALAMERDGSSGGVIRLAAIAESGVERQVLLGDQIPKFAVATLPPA
In short: as §2

[4] = test system: proteasomal T-L activity of RPMI 8226 cell extracts; test: T-L activity of proteasomes in cell extracts; assay type: biochemical, human; conditions: result in words
In short: as §2

[5] = test system: proteasome in RPMI 8226 cell lysates (Suc-LLVY-AMC hydrolysis); test: Jump dilution reversibility assay; assay type: biochemical, human
In short: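 RPMI 8226 lysate (30 µg total protein) was incubated with test compound at 10 µM in 20S proteasome assay buffer for 30 min at room temperature. Baseline Suc-LLVY-AMC hydrolysis was recorded in a cuvette. The mixture was then rapidly diluted 25-fold in assay buffer (10 to 0.4 µM compound), and substrate hydrolysis was monitored for about 30 min.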

[6] = test system: cancer cell lines including LNCaP prostate cancer cells; test: Cytotoxicity of G4-1 in cancer cell lines; assay type: cell-based, human; conditions: variety of cancer cell lines including LNCaP; 72 h
In short: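 Log-phase adherent cells were seeded at 7,000–10,000 per well; suspension RPMI 8226 cells were pelleted and seeded at 10,000 per well. Viability was read after 72 h by CellTiter Glo luminescence or CellTiter 96 Aqueous One absorbance.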

[7] = test system: BxPC-3 cell lines with acquired resistance to bortezomib or carfilzomib; test: Cytotoxicity in bortezomib- or carfilzomib-resistant BxPC-3 sublines; assay type: cell-based, human; conditions: BxPC-3 sublines adapted to 60 nM bortezomib or 200 nM carfilzomib
[8] = test system: LNCaP tumors; test: In vivo efficacy assay, LNCaP xenograft; set-up: species or system mouse; conditions: 5 mg/kg i.p. twice a week for 4 weeks
[9] = target: C-L activity responsible β1 subunit of purified 20S human proteasome (Homo sapiens, UniProt P28072); test: Enzyme kinetics assay, C-L activity of purified 20S proteasome; assay type: biochemical; conditions: result in words
In short: as §1

Structure (SMILES): Cc1ccc(OS(=O)(=O)c2cccc(C(F)(F)F)c2)c(-c2cc(-c3ccccc3)n(CC(=O)N[C@@H]3CCNC3)n2)c1 [G4-1]
Inhibition of the CT-L activity of purified proteasomes [1]: most potent inhibitor
Inhibition of proteasomal CT-L activity of cell extracts [2]: effectively inhibit
Inhibition of proteasomal C-L activity of cell extracts [3]: effectively inhibit
Activity against the T-L activity of cell extracts [4]: no activity
Inhibition of proteasomal activity after preincubation ([5]; 10 μM, 30 min preincubation with RPMI 8226 cell extracts): nearly complete inhibition
Inhibitor dissociation half-life ([5]; after 25-fold dilution from 10 to 0.4 μM): approximately 3.2 min
Mode of proteasome inhibition ([5]; jump dilution, upward curvature of progress curve): reversibility
Anticancer activity against cancer cell lines [6]: good anticancer activity
Impact of acquired resistance to bortezomib or carfilzomib on anticancer effect [7]: not negatively impacted
Body weight of mice over the course of treatment [8]: maintained normal weight gain
Systemic toxicity in mice [8]: without apparent systemic toxicity
Tumor growth in vivo ([8]; nude mice bearing LNCaP tumors): effectively suppressed tumor growth

Structure (SMILES): CC1=C(COC(=O)Cn2nc(-c3cc(C)ccc3OS(=O)(=O)c3cccc(C(F)(F)F)c3)cc2-c2ccccc2)Cc2ccccc21 [G4-16]
Activation of the CT-L activity of proteasomes [1]: up to 200%

Structure (SMILES): Cc1ccc(OS(=O)(=O)c2cccc(C(F)(F)F)c2)c(-c2cc(-c3ccccc3)n(CCN[C@@H]3CCNC3)n2)c1 [G4]
Inhibition of the CT-L activity of purified proteasomes [1]: potently inhibit; also recorded: selectively inhibits; also recorded: preferentially inhibits
Inhibition of the C-L activity (β1) of purified proteasome [9]: selectively inhibits; also recorded: preferentially inhibits

Structure (SMILES): Cc1ccc(OS(=O)(=O)c2ccc(F)c([N+](=O)[O-])c2)c(-c2cc(-c3ccccc3)n(CCN[C@@H]3CCNC3)n2)c1 [G4–21]
Activation of the CT-L activity of proteasomes [1]: up to 200%

Other lines, results leading:

Inhibition of the CT-L activity of purified proteasomes [1]: potently inhibit
Structure (SMILES): Cc1ccc(OS(=O)(=O)c2cccc(C(F)(F)F)c2)c(-c2cc(C3CCCCC3)n(CCN[C@@H]3CCNC3)n2)c1 [G4-40]

Inhibition of the CT-L activity of purified proteasomes [1]: potently inhibit
Structure (SMILES): Cc1ccc(OS(=O)(=O)c2cccc(C(F)(F)F)c2)c(-c2cc(C3CCCNC3)n(CCN[C@@H]3CCNC3)n2)c1 (stereo partly shown) [G4-41]

Inhibition of the CT-L activity of purified proteasomes [1]: potently inhibit
Structure (SMILES): Cc1ccc(OS(=O)(=O)c2cccc(C(F)(F)F)c2)c(-c2cc(C3CCCN(C(=O)N[C@@H]4CCNC4)C3)n(CCN[C@@H]3CCNC3)n2)c1 (stereo partly shown) [G4-42]
